According to ChEMBL document CHEMBL1143049, “Preparation, biological activity and endogenous occurrence of N6-benzyladenosines” (Bioorg Med Chem, 2007):

How the values were obtained:
[1] = tested on: HOS; assay: Antitumor activity against human HOS cells after 72 hrs by Calcein AM assay; assay type: functional, cell-based
Procedure, shortened: (§1)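 Cells grown in DMEM at 37 °C under 5% CO2. Compounds added after 12 h preincubation in 96-well plates, final 0.5-170 μM, with 0.6% final DMSO, then 72 h exposure. Viable cells stained with Calcein AM for 1 h and read at 485/538 nm. IC50 (concentration lethal to 50% of cells) taken from dose-response curves. Run in quadruplicate.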

[2] = Antitumor activity against human MCF cells after 72 hrs by Calcein AM assay; assay type: functional, cell-based; procedure, shortened: as §1
[3] = tested on: Nicotiana tabacum; assay: Cytokinin activity in tobacco assessed as stimulation of callus growth at 1 umol/L relative to 6-Benzylaminopurine; assay type: functional
Procedure, shortened: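 Stimulation of tobacco callus growth. Compounds dissolved in DMSO, brought to 10^-3 M in water and diluted into medium (DMSO ≤0.2%). Range 10^-4 to 10^-8 M, five replicates per concentration, at least three independent repeats. Activity at the optimal concentration given relative to BAP's optimal response, taken as 100.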

[4] = tested on: HL-60; assay: Antitumor activity against human HL60 cells after 72 hrs by Calcein AM assay; assay type: functional, cell-based; details: HL-60, 72 h; procedure, shortened: as §1
[5] = tested on: K562; assay: Antitumor activity against human K562 cells after 72 hrs by Calcein AM assay; assay type: functional, cell-based; details: K562, 72 h; procedure, shortened: as §1
[6] = Cytotoxicity against mouse NIH 3T3 cells after 72 hrs by Calcein AM assay; assay type: cell-based; details: NIH3T3, 72 h; procedure, shortened: as §1
[7] = tested on: Triticum aestivum; assay: Cytokinin activity in wheat assessed as retention of chlorophyll in excised wheat leaves at 0.1 mmol/L relative to 6-Benzylaminopurine by senescence assay; assay type: functional
Procedure, shortened: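 Senescence assay measuring chlorophyll retention in excised wheat leaves. DMSO stocks brought to 10^-3 M with water, then diluted in assay medium to a final DMSO of at most 0.2%. Concentrations 10^-4 to 10^-8 M, quintuplicate, repeated at least three times. Response at the optimal concentration normalised to BAP optimum = 100.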

[8] = tested on: CCRF-CEM; assay: Antitumor activity against human CEM cells after 72 hrs by Calcein AM assay; assay type: functional, cell-based; procedure, shortened: as §1
[9] = tested on: Amaranthus; assay: Cytokinin activity in Amaranthus cotyledons assessed as dark induction of betacyanin synthesis at 0.1 mmol/L relative to 6-Benzylaminopurine; assay type: functional
Procedure, shortened: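 Dark induction of betacyanin in excised Amaranthus cotyledons. DMSO stock brought to 10^-3 M in water, diluted into assay medium (DMSO ≤0.2%). Tested over 10^-4 to 10^-8 M, five replicates per concentration, assay repeated at least three times. Response at the optimal concentration expressed relative to BAP at its optimum (set to 100).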

[10] = tested on: G-361; assay: Antitumor activity against human G361 cells after 72 hrs by Calcein AM assay; assay type: functional, cell-based; details: G-361, 72 h; procedure, shortened: as §1
[11] = tested on: B16; assay: Antitumor activity against mouse B16 cells after 72 hrs by Calcein AM assay; assay type: functional, cell-based; details: B16, 72 h; procedure, shortened: as §1

Row | SMILES | IC50 [1] | IC50 [2] | Activity [3] | IC50 [4] | IC50 [5] | IC50 [6] | Activity [7] | IC50 [8] | Activity [9] | IC50 [10] | IC50 [11] | Activity ([3]; in the assay text read “at 10 umol/L” for “at 1 umol/L”)
1 | Cc1ccc(CNc2ncnc3c2ncn3[C@@H]2O[C@H](CO)[C@@H](O)[C@H]2O)cc1 | > 167 µM | > 167 µM | 35% | > 167 µM | > 167 µM | > 167 µM | 54.5% | > 167 µM | 49% |  |  | 
2 | COc1cc(CNc2ncnc3c2ncn3[C@@H]2O[C@H](CO)[C@@H](O)[C@H]2O)cc(OC)c1O | > 167 µM | > 167 µM |  |  | > 167 µM |  |  |  |  | > 167 µM |  | 
3 | OC[C@H]1O[C@@H](n2cnc3c(NCc4ccc(C(F)(F)F)cc4)ncnc32)[C@H](O)[C@@H]1O | > 167 µM | > 167 µM |  |  | > 167 µM |  | 52% |  | 14% | > 167 µM |  | 
4 | OC[C@H]1O[C@@H](n2cnc3c(NCc4ccc(F)cc4F)ncnc32)[C@H](O)[C@@H]1O | > 167 µM | > 167 µM | 96% | 3.4 µM | 9.6 µM | > 167 µM | 171% | 7.1 µM | 88% | > 167 µM | > 167 µM | 
5 | Cc1ccccc1CNc1ncnc2c1ncn2[C@@H]1O[C@H](CO)[C@@H](O)[C@H]1O [METRIFUDIL] | > 167 µM | > 167 µM | 98% | 3.3 µM | > 167 µM | > 167 µM | 141% | 14 µM | 99% | > 167 µM |  | 
6 | OC[C@H]1O[C@@H](n2cnc3c(NCc4ccccc4C(F)(F)F)ncnc32)C(O)C1O (stereo partly specified) | > 167 µM | > 167 µM |  |  | > 167 µM |  | 40% |  | 121% | > 167 µM |  | 
7 | OC[C@H]1O[C@@H](n2cnc3c(NCc4ccc(OC(F)(F)F)cc4)ncnc32)[C@H](O)[C@@H]1O | > 167 µM | > 167 µM |  |  | > 167 µM |  | 3% |  | 21% | > 167 µM |  | 
8 | OC[C@H]1O[C@@H](n2cnc3c(NCc4ccc(Cl)c(Cl)c4)ncnc32)[C@H](O)[C@@H]1O | > 167 µM | 88.8 µM | 17% | 2 µM | 10.8 µM |  | 151% | 3.8 µM | 68% | 145 µM | > 167 µM | 
9 | OC[C@H]1O[C@@H](n2cnc3c(NCc4cccc(OC(F)(F)F)c4)ncnc32)[C@H](O)[C@@H]1O | > 167 µM | > 167 µM | 86% |  | > 167 µM |  | 90% |  | 104% | > 167 µM |  | 
10 | COc1ccc(CNc2ncnc3c2ncn3C2OC(CO)[C@@H](O)[C@H]2O)c(O)c1 (stereo partly specified) | > 167 µM | 2.2 µM |  |  | 80.8 µM |  | 22% | 12.8 µM | 0% |  |  | 
11 | COc1cc(O)cc(OC)c1CNc1ncnc2c1ncn2[C@@H]1O[C@H](CO)[C@@H](O)[C@H]1O | > 167 µM | > 167 µM |  |  | > 167 µM |  |  |  | 7% | > 167 µM |  | 
12 | OC[C@H]1O[C@@H](n2cnc3c(NCc4cc(F)cc(F)c4)ncnc32)C(O)C1O (stereo partly specified) |  | > 167 µM | 95% | 9.1 µM | > 167 µM | > 167 µM | 195% | 24.5 µM | 110% | > 167 µM | > 167 µM | 
13 | OC[C@H]1O[C@@H](n2cnc3c(NCc4ccc(Br)cc4)ncnc32)[C@H](O)[C@@H]1O | > 167 µM | > 167 µM | 16% | 47.4 µM | 68.2 µM | > 167 µM | 76% | 20.6 µM | 30% | > 167 µM | > 167 µM | 
14 | OC[C@H]1O[C@@H](n2cnc3c(NCc4c(F)ccc(F)c4F)ncnc32)[C@H](O)[C@@H]1O |  | > 167 µM |  | 13 µM | > 167 µM |  | 133% | 90.3 µM | 94% | > 167 µM | > 167 µM | 92%
15 | OC[C@H]1O[C@@H](n2cnc3c(NCc4cccc(C(F)(F)F)c4)ncnc32)[C@H](O)[C@@H]1O | > 167 µM | > 167 µM | 85% |  | > 167 µM |  | 95% |  | 93% | > 167 µM |  | 
16 | OC[C@H]1O[C@@H](n2cnc3c(NCc4ccccc4OC(F)(F)F)ncnc32)[C@H](O)[C@@H]1O | > 167 µM | > 167 µM |  | > 167 µM | 81.4 µM |  | 61% | > 167 µM | 78% | > 167 µM | > 167 µM | 
17 | OC[C@H]1O[C@@H](n2cnc3c(NCc4cccc(O)c4O)ncnc32)[C@H](O)[C@@H]1O | > 167 µM | 5.2 µM |  |  | 25.8 µM |  | 7% |  | 24% | 16.9 µM |  | 
18 | COc1cc(CNc2ncnc3c2ncn3[C@@H]2O[C@H](CO)[C@@H](O)[C@H]2O)cc(OC)c1 |  | > 167 µM | 11% | 20.2 µM | > 167 µM |  | 47% | > 167 µM | 2% |  |  | 
19 | OC[C@H]1O[C@@H](n2cnc3c(NCc4cccc(I)c4)ncnc32)[C@H](O)[C@@H]1O |  |  | 45% |  |  |  | 58% |  | 102% |  |  | 
20 | COc1ccc(CNc2ncnc3c2ncn3[C@@H]2O[C@H](CO)[C@@H](O)[C@H]2O)cc1O |  | > 167 µM |  | > 167 µM | > 167 µM | > 167 µM | 19% | > 167 µM | 24% |  |  | 
21 | COc1cccc(OC)c1CNc1ncnc2c1ncn2[C@@H]1O[C@H](CO)[C@@H](O)[C@H]1O |  |  |  |  |  |  | 68% |  | 54% |  |  | 
22 | OC[C@H]1O[C@@H](n2cnc3c(NCc4ccc(F)c(Cl)c4)ncnc32)[C@H](O)[C@@H]1O | > 167 µM | > 167 µM | 87% | 3.5 µM | 5.5 µM | > 167 µM | 156% | 3.4 µM | 82% | > 167 µM | 167 µM | 
23 | COc1cccc(CNc2ncnc3c2ncn3[C@@H]2O[C@H](CO)[C@@H](O)[C@H]2O)c1O | > 167 µM | 20.2 µM |  | 0.15 µM | 27.9 µM | > 167 µM | 10% | 0.3 µM | 18% | 148 µM | > 167 µM | 
24 | COc1cccc(CNc2ncnc3c2ncn3[C@@H]2O[C@H](CO)[C@@H](O)[C@H]2O)c1OC | > 167 µM | > 167 µM | 5% | > 167 µM | > 167 µM |  | 106% | > 167 µM | 21% |  |  | 
25 | OC[C@H]1O[C@@H](n2cnc3c(NCc4cc(O)cc(O)c4)ncnc32)[C@H](O)[C@@H]1O | > 167 µM | > 167 µM |  |  | > 167 µM |  | 96% |  | 31% | > 167 µM |  | 
